# Substitutions are numbered along the chain they refer to.
# Columns and labels:
# healthy mice = assay: Toxicity test in healthy mice; type: in vivo, C57BL/6J mice; details: 200 mg/kg oral
# MC3T3-E1 cells [1] = assay: Cell viability; type: cell-based; details: for cytotoxicity towards MC3T3-E1 cells: 0–20 μmol/L, 96 h
# Notum [2] = molecular target: T1, Notum (Homo sapiens, UniProt Q6P988); assay: Notum inhibition assay, OPTS as substrate; type: biochemical
# T1 sequence (Q6P988 20-496): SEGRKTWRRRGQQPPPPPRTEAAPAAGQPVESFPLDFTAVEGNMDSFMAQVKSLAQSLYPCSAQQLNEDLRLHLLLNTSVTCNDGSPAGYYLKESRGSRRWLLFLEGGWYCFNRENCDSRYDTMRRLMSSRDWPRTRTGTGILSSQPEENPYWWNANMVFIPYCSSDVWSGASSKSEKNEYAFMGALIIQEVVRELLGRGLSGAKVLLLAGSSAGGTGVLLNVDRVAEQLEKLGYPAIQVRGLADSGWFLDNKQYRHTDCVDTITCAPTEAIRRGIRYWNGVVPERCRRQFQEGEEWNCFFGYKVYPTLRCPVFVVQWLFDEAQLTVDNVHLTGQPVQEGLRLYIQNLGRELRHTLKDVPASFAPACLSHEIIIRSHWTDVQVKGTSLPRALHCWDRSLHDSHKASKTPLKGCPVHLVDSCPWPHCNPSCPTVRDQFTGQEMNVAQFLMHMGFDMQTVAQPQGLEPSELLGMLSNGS
# MC3T3-E1 cells [3] = assay: ALP staining, osteoblast differentiation in DXMS-challenged MC3T3-E1 cells; type: cell-based; details: 7 days
# Procedure, shortened: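 MC3T3-E1 cells were kept in DMEM with 10% FBS and 1% penicillin–streptomycin at 37 °C under 5% CO₂. Cells were seeded at 2×10^3 cells/well and grown 24 h, then switched to inducible medium. DXMS and test compound were added together for seven days, with medium changed every two days. Cells were fixed 15 min in 4% paraformaldehyde at room temperature, PBS-washed, BCIP/NBT ALP-stained, imaged and quantified.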
# Notum [4] = molecular target: T1, Notum; assay: Notum inhibition assay, DO as fluorogenic substrate; type: biochemical
# [5] = system: DXMS-induced osteoporotic mice; assay: In vivo anti-osteoporosis test in DXMS-induced osteoporotic mice; set-up: species or system C57BL/6J mice; details: for effect on weight loss induced by DXMS: five weeks
# Procedure, shortened: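 Male C57BL/6J mice (6 weeks) were held SPF at 25 ± 2 °C, 50 ± 10% humidity and 12 h/12 h light/dark, with 7 days acclimatisation. They were randomised into five groups. DXMS was given i.p. at 2.5 mg/kg, five times weekly for five weeks. Test compound was dosed orally daily; PTH1–34 was given i.p. After five weeks, serum, femurs and tibias were collected. Serum ALP, OT/BGT, OPG and Col-1A1 were measured by ELISA kits. Data are mean ± SD.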
# CYPs = details: phase I metabolic systems, GSH trapping
# F268G Notum = molecular target: T2, F268G Notum (Homo sapiens, UniProt Q6P988, F268G); assay: Inhibition of DO hydrolysis in F268G Notum mutant; type: biochemical
# T2 sequence (Q6P988 20-496 F268G): T1 sequence (Q6P988 20-496) with F249G
# [6] = cited from earlier work
# [7] = Tissue distribution in mice after gavage; type: in vivo, C57BL/6J mice
# Procedure, shortened: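 Twenty male C57BL/6J mice (6 weeks, 18–20 g) were randomised into four groups: control, 1 h, 2 h and 3 h. Test compound in 0.5% CMC-Na was given once by gavage. Mice were anaesthetised at 0, 1, 2 or 3 h, and blood and organs including femur were removed. Samples were centrifuged at 20,000 × g, 4 °C, 30 min, and compound concentration was determined by LC–MS/MS.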
# Wnt/β-catenin signaling = type: cell-based; details: DXMS-challenged MC3T3-E1 cells, 7 days
# MC3T3-E1 cells [8] = assay: Alizarin red S staining, calcification in DXMS-challenged MC3T3-E1 cells; type: cell-based; details: DXMS-challenged (200 μmol/L) MC3T3-E1 cells, 21 days
# [9] = IC50 (DO as probe), Notum-catalyzed DO hydrolysis
# [10] = 5-MP 20 and 40 mg/kg oral daily, PTH 100 μg/kg/day i.p.
# [11] = distal and mid-femur, vs DXMS-challenged mice
# [12] = distal femur, DXMS-challenged mice
molecule,measurement,setting,value
O=c1ccc2cc3ccoc3cc2o1 [Psoralen],body weight,"healthy mice; 14 consecutive days, mice",decreased significantly
same,death of mice,"healthy mice; 14 consecutive days, mice",no death was observed
same,"organ injury (H&E, pathological examination)","healthy mice; 14 consecutive days, mice",varying degrees of organ injury
same,"organ coefficients of the heart, liver and kidney","healthy mice; 14 days, vs control",remarkably elevated
same,"serum levels of ALP, CREA, UREA and TG","healthy mice; 14 days, vs control",elevate
same,serum levels of AST and ALT,"healthy mice; 14 days, vs control",elevated
same,cytotoxicity towards MC3T3-E1 cells,MC3T3-E1 cells [1],weak cytotoxicity
same,IC50,Notum [2],99.9 ± 10.8 nM
same,effect on ALP levels (osteoblast differentiation),MC3T3-E1 cells [3],relatively weak
same,IC50,Notum [4]; [9],108 ± 10.4 nM
O=c1oc2cc(O)ccc2c2oc3cc(O)ccc3c12 [Coumestrol],IC50,Notum [4],12800 ± 2440 nM
"C[C@@H]1C[C@H]2[C@@H]3CCC4=CC(=O)C=C[C@]4(C)[C@@]3(F)[C@@H](O)C[C@]2(C)[C@@]1(O)C(=O)CO [DXMS, dexamethasone, reference compound]",cells diminished,MC3T3-E1 cells [1]; 200 μmol/L,approximately 50%
COc1c2occc2cc2ccc(=O)oc12 [8-Methoxypsoralen],IC50,Notum [4],9450 ± 1380 nM
"PTH: parathyroid hormone 1–34, positive drug for treating osteoporosis (SVSEIQLMHNLGKHLNSMERVEWLRKKLQDVHNF; Parathyroid hormone; UniProt P01270 32-65, looked up, fragment) [reference compound]",effect on weight loss induced by DXMS,[5]; [10],neither PTH (positive control for osteoporosis) nor 5-MP (20 and 40 mg/kg) could significantly reverse the weight loss
O=c1ccc2ccc3occc3c2o1 [Isopsoralen],body weight,"healthy mice; 14 consecutive days, mice",significantly decreased
same,death of mice,"healthy mice; 14 consecutive days, mice",the mice began to die
same,"organ injury (H&E, pathological examination)","healthy mice; 14 consecutive days, mice",varying degrees of organ injury
same,"organ coefficients of the heart, liver and kidney","healthy mice; 14 days, vs control",remarkably elevated
same,serum levels of AST and ALT,"healthy mice; 14 days, vs control",elevated
same,"serum levels of CK, UREA and TG","healthy mice; 14 days, vs control",decrease
same,cytotoxicity towards MC3T3-E1 cells,MC3T3-E1 cells [1],weak cytotoxicity
same,IC50,Notum [2],71.9 ± 11 nM
same,effect on ALP levels (osteoblast differentiation),MC3T3-E1 cells [3],relatively weak
same,formation of reactive intermediates,CYPs,metabolically bioactivated by CYPs to generate reactive intermediates
same,IC50,Notum [4]; [9],72.7 ± 5.03 nM
"COc1c2ccoc2cc2oc(=O)ccc12 [5-MP, 5-methoxypsoralen]","organ injury (H&E, pathological examination)","healthy mice; 14 consecutive days, mice",no organ injury was observed
same,overall mortality rate,"healthy mice; 14 consecutive days, mice",0%
same,"serological indicators of organ injury (ALT, AST, CK, CREA)","healthy mice; 14 days, vs control",no significant difference
same,serum levels of TC and TG,"healthy mice; 14 days, vs control",decreased
same,spleen coefficient,"healthy mice; 14 days, vs control",slight decline
same,organ coefficient,"healthy mice; 14 days, vs control, except spleen",no significant difference
same,cytotoxicity towards MC3T3-E1 cells,MC3T3-E1 cells [1],weak cytotoxicity
same,IC50,Notum [2],11.2 ± 0.6 nM
same,Ki,Notum [2],15.1 nM
same,inhibition manner,"Notum [2]; inhibition kinetics, OPTS hydrolysis",competitive
same,effect on ALP levels (osteoblast differentiation),MC3T3-E1 cells [3],dose-dependently mitigate the reduced ALP levels
same,IC50,F268G Notum,1210 nM
same,half-life (t1/2),[6],4.21 h
same,formation of reactive intermediates,CYPs,did not detect reactive intermediates
same,concentration at 2 h,"[7]; male, C57BL/6J, mouse, femur, po, 40 mg/kg",8.3 nM
same,concentration at 3 h,"[7]; male, C57BL/6J, mouse, plasma, po, 40 mg/kg",44.6 nM
same,tissue distribution,"[7]; single oral dose 40 mg/kg, mice",high exposure in the plasma and the liver
same,effect on weight loss induced by DXMS,[5]; [10],neither PTH (positive control for osteoporosis) nor 5-MP (20 and 40 mg/kg) could significantly reverse the weight loss
same,"serum levels of osteogenic markers (ALP, OT/BGT, OPG, Col-1A1)","[5]; 5-MP 20 and 40 mg/kg oral daily, PTH 100 μg/kg/day i.p., vs DXMS",substantially increased
same,bone volume fraction (BV/TV) and bone mineral density (BMD),[5]; [11],significantly enhanced
same,trabecular and cortical bone thickness (micro-CT),[5]; [11],significantly improved
same,immunofluorescence signals of Notum in cortical bone tissues,[5]; [12],significantly decreased
same,immunofluorescence signals of Notum in marrow cavity,[5]; [12],hardly decrease
same,new bone formation (double labeling),"[5]; tibia, vs DXMS-challenged group",active new bone formation
same,"mRNA levels of Notum, GSK3β, β-catenin, OPN and RUNX2",Wnt/β-catenin signaling,significantly reversed the abnormal mRNA levels
same,Ki,Notum [4],23.5 nM
same,IC50,Notum [4]; [9],18.7 ± 2.08 nM
same,inhibition manner,"Notum [4]; inhibition kinetics, DO hydrolysis",competitive
same,effect on intracellular calcification (ARS staining),MC3T3-E1 cells [8],significantly reversed the intracellular calcium loss

# Source: article PMC12399195 (Acta Pharmaceutica Sinica. B, 2025)
